Laboratory results from ChEMBL document CHEMBL1133468, “New diarylmethylpiperazines as potent and selective nonpeptidic delta opioid receptor agonists with increased In vitro metabolic stability” (J Med Chem, 2000).

Legend:
[1] = target: T1, Delta-type opioid receptor (Homo sapiens, UniProt P41143); test: Binding affinity against human opioid receptor delta 1 using [125I]-[D-Ala2]-deltorphin II as radioligand
[2] = Maximal efficacy (Emax value); format: functional
Outline: (§1)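 GTPγ35S binding on P2 membranes of HEK-293S cells stably expressing human δ receptor (9.7 pmol/mg protein). Filtration after 1 h. Stimulated binding set with 3 µM SNC-80. %Emax from 3-parameter logistic fit.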

Mu-type opioid receptor = Mu-type opioid receptor (Homo sapiens, UniProt P35372); test: Binding affinity against cloned human Opioid receptor mu 1 using [125I]FK33824 as radioligand
Sequence of Mu-type opioid receptor (P35372 whole entry): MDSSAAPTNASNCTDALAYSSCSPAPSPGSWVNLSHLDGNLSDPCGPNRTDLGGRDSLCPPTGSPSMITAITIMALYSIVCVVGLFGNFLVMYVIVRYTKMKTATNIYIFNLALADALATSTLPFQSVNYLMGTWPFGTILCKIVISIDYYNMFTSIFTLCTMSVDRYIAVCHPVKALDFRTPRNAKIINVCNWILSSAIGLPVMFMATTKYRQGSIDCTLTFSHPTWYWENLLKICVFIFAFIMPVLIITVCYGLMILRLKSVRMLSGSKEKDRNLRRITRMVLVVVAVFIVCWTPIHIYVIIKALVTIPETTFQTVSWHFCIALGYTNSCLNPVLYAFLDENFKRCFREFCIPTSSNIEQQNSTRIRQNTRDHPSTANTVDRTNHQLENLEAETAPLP

[3] = target: Kappa-type opioid receptor (Homo sapiens, UniProt P41145); test: Binding affinity against cloned human Opioid receptor kappa 1 using [125I]-D-Pro10-dynorphin A[1-11] as radioligand
Sequence of Kappa-type opioid receptor (P41145 whole entry): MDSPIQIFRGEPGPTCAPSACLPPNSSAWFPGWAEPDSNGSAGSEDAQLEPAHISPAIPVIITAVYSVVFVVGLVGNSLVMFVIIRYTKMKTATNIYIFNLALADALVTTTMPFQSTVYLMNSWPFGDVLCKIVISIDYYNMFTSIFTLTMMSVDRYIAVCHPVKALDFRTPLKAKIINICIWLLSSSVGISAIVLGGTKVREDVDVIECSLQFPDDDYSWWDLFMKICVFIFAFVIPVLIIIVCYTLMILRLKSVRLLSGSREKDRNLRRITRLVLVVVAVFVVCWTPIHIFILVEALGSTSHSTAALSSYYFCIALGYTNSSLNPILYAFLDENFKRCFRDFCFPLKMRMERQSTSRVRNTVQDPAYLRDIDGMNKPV

[4] = target: T1, Delta-type opioid receptor; test: Agonist potency was measured using GTP gamma-[35S] binding assay
[5] = Metabolic stability at a concentration of 10 uM in rat liver microsomes after 1 hr incubation; format: ADME
Outline: (§2)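 Substrate at 10 or 100 µM final (1% DMSO) with rat liver microsomes (0.4 mg/mL protein), 1 mM NADPH, 100 mM phosphate pH 7.4, 37 °C with gentle shaking, in duplicate. Reaction started by NADPH and stopped at 0 and 60 min with ice-cold acetonitrile. After centrifugation, supernatant analysed by LC-MS for % parent remaining. Controls omitted microsomes or NADPH.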

[6] = Metabolic stability at a concentration of 100 uM in rat liver microsomes after 1 hr incubation; format: ADME; outline: as §2
[7] = Emax value was determined; outline: as §1

T1 sequence (P41143 whole entry): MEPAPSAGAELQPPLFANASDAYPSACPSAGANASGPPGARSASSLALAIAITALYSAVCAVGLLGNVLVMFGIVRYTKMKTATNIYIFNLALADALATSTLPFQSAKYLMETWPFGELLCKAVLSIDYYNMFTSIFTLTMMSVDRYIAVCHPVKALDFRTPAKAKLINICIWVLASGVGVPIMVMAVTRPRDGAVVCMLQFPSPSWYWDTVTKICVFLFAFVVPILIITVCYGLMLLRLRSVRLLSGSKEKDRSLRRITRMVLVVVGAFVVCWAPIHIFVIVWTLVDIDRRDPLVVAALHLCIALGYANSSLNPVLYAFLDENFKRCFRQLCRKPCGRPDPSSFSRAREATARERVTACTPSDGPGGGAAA

| Structure (SMILES) | IC50 [1] | Emax [2] | IC50 (Mu-type opioid receptor) | IC50 [3] | EC50 [4] | remaining at 1 h, 10 µM [5] | remaining at 1 h, 100 µM [6] | Emax [7] |
| --- | --- | --- | --- | --- | --- | --- | --- | --- |
| CN(C)C(=O)c1ccc(C(c2ccccc2)N2CCNCC2)cc1 (centres undefined) | 60.4 nM | – | – | – | – | – | – | – |
| CCN(CC)C(=O)c1ccc(C(c2ccc(Cl)cc2)N2CCNCC2)cc1 (centres undefined) | 19.3 nM | 107% | 5330 nM | > 10000 nM | 113 nM | – | – | – |
| CCN(CC)C(=O)c1ccc(C(C2CCCCC2)N2CCNCC2)cc1 (centres undefined) | 98.4 nM | – | 185 nM | 724 nM | – | – | – | – |
| CCN(CC)C(=O)c1ccc(C(c2cccc3cccnc23)N2CCNCC2)cc1 (centres undefined) | 0.51 nM | 104% | 632 nM | 7020 nM | 3.6 nM | 52% | 83% | – |
| CCN(CC)C(=O)c1ccc(C(c2cccc(OC)c2)N2CC(C)NCC2(C)C)cc1 (centres undefined) | 53.3 nM | 94% | 284 nM | > 10000 nM | 273 nM | – | – | – |
| c1ccc(C(c2ccc(-c3nnn[nH]3)cc2)N2CCNCC2)cc1 (centres undefined) | 250 nM | – | – | – | – | – | – | – |
| CCN(CC)C(=O)c1ccc(C(c2ccc3cccnc3c2)N2CCNCC2)cc1 (centres undefined) | 1.1 nM | – | 1020 nM | 3160 nM | 6.86 nM | – | – | 100% |
| CCN(CC)C(=O)c1ccc(C(c2ccccc2)N2CCN(C(C)=O)CC2)cc1 (centres undefined) | > 2000 nM | – | – | – | – | – | – | – |
| CCN(CC)C(=O)c1ccc(C(c2ccccc2)N2CCCCC2)cc1 (centres undefined) | 2230 nM | – | – | – | – | – | – | – |
| C=CCN1C[C@H](C)N([C@H](c2ccc(C(=O)N(CC)CC)cc2)c2cccc(OC)c2)C[C@H]1C | – | 100% | – | – | – | – | – | – |
| CCN(CC)C(=O)c1ccc(C(c2ccccc2)N2CCNCC2)cc1 (centres undefined) | – | 104% | – | – | – | 60% | 89% | – |
| CCN(CC)C(=O)c1ccc(C(c2cccc(OC)c2)N2CCNCC2)cc1 (centres undefined) | 24.8 nM | 109% | 5290 nM | > 10000 nM | 42 nM | – | – | – |
| CCN(CC)C(=O)c1ccc(C(c2ccc3ccccc3c2)N2CCNCC2)cc1 (centres undefined) | 7.63 nM | 110% | 2680 nM | > 10000 nM | 50 nM | – | – | – |
| CCN(CC)C(=O)c1ccc(C(c2cccc3c2OC(C)(C)C3)N2CCNCC2)cc1 (centres undefined) | 1.15 nM | 101% | 785 nM | > 7600 nM | 7.1 nM | 43% | 93% | – |
| CCN(CC)C(=O)c1ccc(C(c2cccc(F)c2)N2CCNCC2)cc1 (centres undefined) | 4.5 nM | 97% | 5650 nM | > 10000 nM | 53.3 nM | – | – | – |
| NC(=O)c1ccc(C(c2ccccc2)N2CCNCC2)cc1 (centres undefined) | 509 nM | – | – | – | – | – | – | – |
| CCN(CC)C(=O)c1ccc(C(c2ccccc2)N2CCOCC2)cc1 (centres undefined) | > 10000 nM | – | – | – | – | – | – | – |
| CN1CCc2cc(-c3ccc(C(c4ccccc4)N4CCNCC4)cc3)ccc2C1=O (centres undefined) | 1650 nM | – | – | – | – | – | – | – |
| CCN(CC)C(=O)c1ccc(C(c2ccc3ncccc3c2)N2CCNCC2)cc1 (centres undefined) | 61.6 nM | – | – | – | – | – | – | – |
| CC(=O)c1ccc(C(c2ccccc2)N2CCNCC2)cc1 (centres undefined) | 1050 nM | – | – | – | – | – | – | – |
| COC(=O)c1ccc(C(c2ccccc2)N2CCNCC2)cc1 (centres undefined) | 307 nM | – | – | – | – | – | – | – |
| CC(C)(O)c1ccc(C(c2ccccc2)N2CCNCC2)cc1 (centres undefined) | 406 nM | – | – | – | – | – | – | – |

| Structure (SMILES) | IC50 [1] | Emax [2] | IC50 (Mu-type opioid receptor) | IC50 [3] | EC50 [4] | remaining at 1 h, 10 µM [5] | remaining at 1 h, 100 µM [6] | Emax [7] |
| --- | --- | --- | --- | --- | --- | --- | --- | --- |
| CCN(CC)Cc1ccc(C(c2ccccc2)N2CCNCC2)cc1 (centres undefined) | 555 nM | – | – | – | – | – | – | – |
| CCN(CC)C(=O)c1ccc(C(c2ccccc2)N2CCN(C)CC2)cc1 (centres undefined) | 40.4 nM | 58% | > 10000 nM | 6970 nM | 211 nM | – | – | – |
| CCN(CC)C(=O)c1ccc(C(c2cccc3ccccc23)N2CCNCC2)cc1 (centres undefined) | 2.36 nM | 99% | 777 nM | 4910 nM | 18 nM | – | – | – |
| CCN(CC)C(=O)c1ccc(C(c2cccc(OC)c2)N2CC(C)(C)NCC2C)cc1 (centres undefined) | 8.44 nM | 100% | 620 nM | > 10000 nM | 10.4 nM | – | – | – |
| CCN(CC)C(=O)c1ccc(C(c2ccc(OC)cc2)N2CCNCC2)cc1 (centres undefined) | 8.13 nM | 90% | 4540 nM | > 10000 nM | 187 nM | – | – | – |
| CCNC(=O)c1ccc(C(c2ccccc2)N2CCNCC2)cc1 (centres undefined) | 175 nM | – | – | – | – | – | – | – |
| O=C(O)c1ccc(C(c2ccccc2)N2CCNCC2)cc1 (centres undefined) | 410 nM | – | – | – | – | – | – | – |
| CCN(CC)C(=O)c1ccc(C(c2ccccc2)N2CCN(CC3CC3)CC2)cc1 (centres undefined) | 35.3 nM | – | 2400 nM | > 5600 nM | – | – | – | – |
| CCN(CC)C(=O)c1ccc(C(c2ccc(C)cc2)N2CCNCC2)cc1 (centres undefined) | 8.42 nM | 84% | 7090 nM | > 10000 nM | 78.1 nM | – | – | – |
| CCN(CC)C(=O)c1ccc(C(c2cccc3cnccc23)N2CCNCC2)cc1 (centres undefined) | 4.11 nM | 106% | 1480 nM | > 10000 nM | 54.6 nM | – | – | – |
| N#Cc1ccc(C(c2ccccc2)N2CCNCC2)cc1 (centres undefined) | 1290 nM | – | – | – | – | – | – | – |
| CCN(CC)C(=O)c1ccc(C(c2ccc3cc[nH]c3c2)N2CCNCC2)cc1 (centres undefined) | 6.81 nM | 105% | 2220 nM | 3970 nM | 44.9 nM | – | – | – |
| C=CCN1C[C@H](C)N([C@H](c2ccc(C(=O)N(CC)CC)cc2)c2cccc(O)c2)C[C@H]1C | – | 98% | 2.1 nM | 20 nM | 0.12 nM | 4% | 59% | – |
| CCCCN1CCN(C(c2ccccc2)c2ccc(C(=O)N(CC)CC)cc2)CC1 (centres undefined) | 28.6 nM | – | 486 nM | > 10000 nM | – | – | – | – |
| CCN(CC)C(=O)c1ccc(C(c2ccccc2)N(C)CCNC)cc1 (centres undefined) | 91.6 nM | – | 6970 nM | > 10000 nM | – | – | – | – |
| CCN(CC)S(=O)(=O)c1ccc(C(c2ccccc2)N2CCNCC2)cc1 (centres undefined) | 37.9 nM | 110% | – | – | 635 nM | – | – | – |
| C=CCN1CCN(C(c2ccccc2)c2ccc(C(=O)N(CC)CC)cc2)CC1 (centres undefined) | 15.9 nM | 109% | 5060 nM | 7570 nM | 33 nM | – | – | – |
| CCN(CC)C(=O)c1ccc(C(c2ccnc3ccccc23)N2CCNCC2)cc1 (centres undefined) | 132 nM | – | – | – | – | – | – | – |
| CCN(CC)C(=O)c1ccc(C(c2ccccc2)N2CCCNCC2)cc1 (centres undefined) | 19.6 nM | 96% | 2290 nM | 4530 nM | 303 nM | – | – | – |
| CCN(CC)C(=O)c1ccc(C(c2ccccc2)C2CCNCC2)cc1 (centres undefined) | – | 97% | > 10000 nM | > 10000 nM | – | – | – | – |
| CCC(CC)C(=O)c1ccc(C(c2ccccc2)N2CCNCC2)cc1 (centres undefined) | 100 nM | – | – | – | – | – | – | – |
